Laboratory results as given in ChEMBL document CHEMBL1130275, “Novel N-substituted 3 alpha-[bis(4'-fluorophenyl)methoxy]tropane analogues: selective ligands for the dopamine transporter” (J Med Chem, 1997).
pIC50, pKi: −log10 of the molar value.

Assays:
[1] = target: Sodium-dependent dopamine transporter (Rattus norvegicus) (UniProt P23977); test: Inhibition of binding of [3H]WIN-35 428 to dopamine transporter (in rat caudate putamen) by 10 uM of compound.; assay type: tissue-based
[2] = target: Sodium-dependent serotonin transporter (Rattus norvegicus, UniProt P31652); test: (§1) Compound is evaluated for binding to Serotonin transporter using [3H]citalopram as radioligand in rat brain; assay type: tissue-based
Chain of Sodium-dependent serotonin transporter (P31652 whole entry): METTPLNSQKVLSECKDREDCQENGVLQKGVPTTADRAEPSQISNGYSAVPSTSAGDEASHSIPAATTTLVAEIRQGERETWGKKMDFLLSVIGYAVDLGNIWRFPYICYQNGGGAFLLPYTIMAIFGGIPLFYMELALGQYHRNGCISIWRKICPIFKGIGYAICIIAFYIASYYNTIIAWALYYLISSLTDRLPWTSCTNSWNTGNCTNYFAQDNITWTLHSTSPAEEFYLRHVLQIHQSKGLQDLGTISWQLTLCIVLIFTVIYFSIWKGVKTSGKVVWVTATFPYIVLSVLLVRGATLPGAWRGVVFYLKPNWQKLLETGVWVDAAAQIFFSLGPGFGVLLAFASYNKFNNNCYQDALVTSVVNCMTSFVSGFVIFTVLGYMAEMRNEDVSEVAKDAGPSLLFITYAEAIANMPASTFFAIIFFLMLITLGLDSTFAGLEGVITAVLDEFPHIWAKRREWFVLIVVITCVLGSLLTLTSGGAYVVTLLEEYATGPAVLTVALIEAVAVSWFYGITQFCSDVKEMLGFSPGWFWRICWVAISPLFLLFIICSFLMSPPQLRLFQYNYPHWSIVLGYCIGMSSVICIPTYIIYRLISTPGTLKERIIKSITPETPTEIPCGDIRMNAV
Summary of the method: (§2)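 Binding data supplied by an outside contract lab using published methods. SERT: [3H]citalopram, 0.7 nM final. NET: [3H]desmethylimipramine, 3.0 nM final.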

[3] = target: T1, Sodium-dependent noradrenaline transporter (Homo sapiens, UniProt P23975); test: (§3) Compound was evaluated for binding to Norepinephrine Transporter (NET) using [3H]desmethylimipramine as radioligand; summary of the method: as §2
T1 sequence (P23975 whole entry): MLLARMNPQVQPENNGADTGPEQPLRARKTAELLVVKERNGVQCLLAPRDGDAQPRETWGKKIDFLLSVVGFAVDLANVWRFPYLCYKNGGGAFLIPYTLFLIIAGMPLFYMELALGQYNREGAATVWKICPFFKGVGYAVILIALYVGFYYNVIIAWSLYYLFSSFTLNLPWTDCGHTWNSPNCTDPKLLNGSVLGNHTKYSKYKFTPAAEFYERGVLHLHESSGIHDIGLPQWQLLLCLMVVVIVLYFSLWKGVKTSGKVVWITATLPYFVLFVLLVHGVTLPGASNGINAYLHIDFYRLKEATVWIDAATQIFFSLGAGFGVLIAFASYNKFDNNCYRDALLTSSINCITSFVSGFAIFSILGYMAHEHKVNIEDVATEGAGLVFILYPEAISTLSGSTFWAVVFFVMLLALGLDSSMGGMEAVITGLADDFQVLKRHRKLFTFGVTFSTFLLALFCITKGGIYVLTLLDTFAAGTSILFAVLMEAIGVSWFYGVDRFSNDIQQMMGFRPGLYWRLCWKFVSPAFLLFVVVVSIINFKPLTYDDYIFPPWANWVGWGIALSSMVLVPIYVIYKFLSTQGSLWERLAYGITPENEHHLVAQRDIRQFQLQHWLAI

[4] = target: T2, Sodium-dependent dopamine transporter (Rattus norvegicus, UniProt P23977); test: Displacement of [3H]WIN-35 428 from the dopamine transporter in rat caudate putamen.; assay type: tissue-based
T2 sequence (P23977 whole entry): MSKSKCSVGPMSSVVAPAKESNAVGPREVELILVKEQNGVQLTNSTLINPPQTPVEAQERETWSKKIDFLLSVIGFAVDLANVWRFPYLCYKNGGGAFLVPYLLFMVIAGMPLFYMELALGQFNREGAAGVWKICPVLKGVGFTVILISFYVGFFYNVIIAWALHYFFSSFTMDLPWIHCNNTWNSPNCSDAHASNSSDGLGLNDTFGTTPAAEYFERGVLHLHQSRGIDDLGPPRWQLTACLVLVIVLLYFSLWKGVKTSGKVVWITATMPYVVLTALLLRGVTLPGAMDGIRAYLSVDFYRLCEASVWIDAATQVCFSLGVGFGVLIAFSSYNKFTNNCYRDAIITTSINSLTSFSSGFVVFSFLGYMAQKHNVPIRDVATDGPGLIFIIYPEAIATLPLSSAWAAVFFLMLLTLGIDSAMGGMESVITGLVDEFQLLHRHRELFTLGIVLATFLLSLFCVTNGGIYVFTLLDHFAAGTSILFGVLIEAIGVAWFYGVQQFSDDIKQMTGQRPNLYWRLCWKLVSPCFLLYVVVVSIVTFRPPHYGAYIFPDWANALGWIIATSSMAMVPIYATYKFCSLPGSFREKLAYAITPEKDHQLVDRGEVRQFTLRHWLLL
Summary of the method: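 Rat caudate putamen membranes washed in Krebs-HEPES pH 7.4, 0.5% w/v final. Filtration through BSA-soaked GF/B. Compounds run at 0.01 nM–100 μM, three experiments in triplicate. Ki derived by LIGAND nonlinear fitting of two-site binding.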

[5] = target: T2, Sodium-dependent dopamine transporter; test: In vitro inhibition of dopamine uptake in rat tissue, was determined using [3H]DAU as radioligand
Summary of the method: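 Rat caudate putamen slices (225 μm, cross-chopped) in oxygenated Krebs-HEPES at 37 °C. Stopped with ice-cold buffer and filtration. Accumulated label extracted with methanol/HCl and counted; filter blank subtracted. IC50 taken from the linear portion of the concentration–response curve by regression.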

[6] = target: T3, Muscarinic acetylcholine receptor M1 (Rattus norvegicus, UniProt P08482); test: Binding affinity against Muscarinic acetylcholine receptor M1 sites of rat
T3 sequence (P08482 whole entry): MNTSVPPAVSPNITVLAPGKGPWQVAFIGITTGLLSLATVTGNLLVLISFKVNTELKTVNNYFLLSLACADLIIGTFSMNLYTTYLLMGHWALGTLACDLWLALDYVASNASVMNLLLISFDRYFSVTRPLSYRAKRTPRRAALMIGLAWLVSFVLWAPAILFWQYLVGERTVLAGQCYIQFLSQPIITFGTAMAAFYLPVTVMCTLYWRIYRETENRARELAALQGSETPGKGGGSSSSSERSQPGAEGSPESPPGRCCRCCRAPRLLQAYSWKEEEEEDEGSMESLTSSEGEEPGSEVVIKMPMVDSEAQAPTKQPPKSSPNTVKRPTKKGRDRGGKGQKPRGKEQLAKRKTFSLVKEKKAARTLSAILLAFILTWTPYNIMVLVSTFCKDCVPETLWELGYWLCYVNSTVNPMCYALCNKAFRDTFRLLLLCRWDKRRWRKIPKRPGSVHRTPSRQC
Summary of the method: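 Whole rat brain minus cerebellum, membranes made by two-step centrifugation and resuspended in 10 mM Tris pH 7.4. Assay buffer is 10 mM Tris-HCl with 5 mM MgCl2. Membrane is preincubated 5 min with the compound, then [3H]pirenzepine 3 nM final is added for 1 h at 37 °C. Filtration through PEI-soaked GF/B. Compounds run at 0.01 nM–100 μM, ≥3 independent experiments in triplicate.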

[7] = target: T1, Sodium-dependent noradrenaline transporter; test: as §3; conditions: concentration not given here; summary of the method: as §2
[8] = target: Sodium-dependent serotonin transporter (Rattus norvegicus) (UniProt P31652); test: as §1; assay type: tissue-based; conditions: concentration not given here; summary of the method: as §2
Chain of Sodium-dependent serotonin transporter (Rattus norvegicus) (P31652 whole entry): as the sequence (P31652 whole entry) above

[9] = target: T1, Sodium-dependent noradrenaline transporter; test: Compound was evaluated for binding to Norepinephrine Transporter (NET).; summary of the method: as §2

Chain of Sodium-dependent dopamine transporter (Rattus norvegicus) (P23977 whole entry): as the sequence (P23977 whole entry) above

SMILES | inhibition [1] [%] | pKi [2] | pKi [3] | pKi [4] | pIC50 [5] | pKi [6] | inhibition [7] [%] | inhibition [8] [%] | pKi [9]
CS(=O)(=O)N1C2CCC1CC(OC(c1ccc(F)cc1)c1ccc(F)cc1)C2 (configuration not stated) | 18 | – | – | – | – | – | – | – | –
CN1C2CCC1CC(OC(c1ccc(F)cc1)c1ccc(F)cc1)C2 (configuration not stated) [DIFLUOROBENZTROPINE] | – | 5.61 | < 5.07 | – | – | – | – | – | –
Fc1ccc(C(OCCN2C3CCC2CC(OC(c2ccc(F)cc2)c2ccc(F)cc2)C3)c2ccc(F)cc2)cc1 (configuration not stated) | – | – | – | 6.20 | – | – | – | – | –
Fc1ccc(C(OC2CC3CCC(C2)N3CCCc2ccccc2)c2ccc(F)cc2)cc1 (configuration not stated) | – | 6.43 | 5.45 | 7.38 | 6.64 | 6.87 | – | – | –
C=CCN1C2CCC1CC(OC(c1ccc(F)cc1)c1ccc(F)cc1)C2 (configuration not stated) | – | 5.84 | 5.23 | 7.52 | 7.85 | 6.90 | – | – | –
Fc1ccc(CN2C3CCC2CC(OC(c2ccc(F)cc2)c2ccc(F)cc2)C3)cc1 (configuration not stated) | – | – | – | 7.02 | 6.70 | 6.21 | 60 | – | –
Fc1ccc(C(OC2CC3CCC(C2)N3CC2CC2)c2ccc(F)cc2)cc1 (configuration not stated) | – | 5.92 | 5.32 | 7.49 | 6.74 | 6.87 | – | – | –
Fc1ccc(CCCN2C3CCC2CC(OC(c2ccc(F)cc2)c2ccc(F)cc2)C3)cc1 (configuration not stated) | – | – | – | 7.22 | – | – | – | – | –
Fc1ccc(C(OC2CC3CCC(C2)N3Cc2ccccc2)c2ccc(F)cc2)cc1 (configuration not stated) | – | – | 5.68 | 7.09 | 6.54 | 6.11 | – | 74 | –
O=[N+]([O-])c1ccc(CCCCN2[C@@H]3CC[C@H]2C[C@@H](OC(c2ccc(F)cc2)c2ccc(F)cc2)C3)cc1 | – | – | – | 7.69 | 6.19 | – | – | – | –
CCCCN1C2CCC1CC(OC(c1ccc(F)cc1)c1ccc(F)cc1)C2 (configuration not stated) | – | 5.76 | 5.88 | 7.61 | 6.43 | 6.60 | – | – | –
CC(=O)N1C2CCC1CC(OC(c1ccc(F)cc1)c1ccc(F)cc1)C2 (configuration not stated) | – | – | – | 5.63 | 5.34 | – | 8.5 | 1.3 | –
O=CN1C2CCC1CC(OC(c1ccc(F)cc1)c1ccc(F)cc1)C2 (configuration not stated) | – | – | – | 5.69 | 5.27 | 4.91 | 29.4 | 1.6 | –
Cc1ccc(S(=O)(=O)N2C3CCC2CC(OC(c2ccc(F)cc2)c2ccc(F)cc2)C3)cc1 (configuration not stated) | 0 | – | – | – | – | – | – | – | –
C[N+]1(C)[C@@H]2CC[C@H]1C[C@@H](OC(c1ccc(F)cc1)c1ccc(F)cc1)C2 | – | – | – | 6.97 | 6.89 | 7.54 | 38 | 79 | –
Fc1ccc(C(OC2CC3CCC(C2)N3)c2ccc(F)cc2)cc1 (configuration not stated) | – | 5.68 | – | 7.95 | 8.01 | 6.81 | – | – | < 5.10
O=[N+]([O-])c1ccc(-c2ccc(COCCN3C4CCC3CC(OC(c3ccc(F)cc3)c3ccc(F)cc3)C4)cc2)cc1 (configuration not stated) | – | – | – | 7.24 | – | – | – | – | –
